PubChem BioAssay AID2465 (Broad Institute, 2010)
Screen size: about 24,000 compounds; fewer than 10 were called active. Cut-off read from the data, not from the text of the source: active = caspase activation above about 5.9%; inconclusive = no clear call, values can overlap the other calls; inactive = below about 2.2%. The list is a sample of the results.

Assay: Bcl2-A1 antagonists releasing BIM, apoptosis – cell-based, luminescence, HTS, two replicates, primary screen (AID 2465)
Settings: MEF A1-2A-BIM cells, caspase-Glo luminescence, 3 h; stronger effect = higher value; percent of clofoctol response, DMSO zero; concentration not given here
Outline: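 Material: A1-2A-BIM-expressing MEF cells. Buffer or medium: RPMI-1640 plus 10% FBS. Incubation: cells settled overnight, compound exposure 3 h at 37 °C, 5% CO2. Signal: Caspase-Glo 3/7 luminescence, 1 h at room temperature.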

Caspase activation, inactive:
C[C@@H]1CCCCO[C@H](CN(C)Cc2ccc3c(c2)OCO3)[C@H](C)CN([C@@H](C)CO)C(=O)c2cc(NS(=O)(=O)c3cn(C)cn3)ccc2O1 -0.23%
Cc1ccc(S(=O)(=O)Nc2ccc3c(c2)C(=O)N([C@H](C)CO)C[C@@H](C)[C@H](CN(C)C(=O)Nc2ccc(C(F)(F)F)cc2)OCCCC[C@H](C)O3)cc1 -0.505%
COc1ccc(CN(C)C[C@@H]2Oc3ccc(NS(=O)(=O)c4ccc(F)cc4)cc3C(=O)N([C@@H](C)CO)C[C@@H]2C)cc1 -0.363%
C[C@H]1CN([C@@H](C)CO)C(=O)c2cccc(NS(=O)(=O)c3ccc(Cl)cc3)c2O[C@H]1CN(C)S(=O)(=O)c1ccc(Cl)cc1 -1.18%
Cc1ccc(S(=O)(=O)N(C)C[C@@H]2Oc3ccc(NC(=O)Cc4cn(C)c5ccccc45)cc3C(=O)N([C@@H](C)CO)C[C@@H]2C)cc1 0.187%
Cc1noc(C)c1S(=O)(=O)Nc1ccc2c(c1)CC(=O)N([C@@H](C)CO)C[C@H](C)[C@H](CN(C)C(=O)Nc1cccc3ccccc13)O2 0.254%
O=C(CCCCCCC(=O)Nc1ccccc1O)N/N=C/c1ccc(CO)o1 -0.255%
COC(=O)CCCCCCC(=O)N/N=C/c1ccc2ccccc2c1O -1.41%
COc1ccc(NC(=O)N(C)C[C@H]2OCCCC[C@@H](C)Oc3ccc(NC(=O)NC4CCCCC4)cc3C(=O)N([C@@H](C)CO)C[C@H]2C)cc1 0.476%
C[C@@H]1CN([C@@H](C)CO)C(=O)c2cc(NS(=O)(=O)c3cn(C)cn3)ccc2O[C@@H]1CN(C)Cc1ccc(C(=O)Nc2ccccc2N)cc1 0.311%
C[C@H]1CN([C@@H](C)CO)C(=O)c2cc(NC(=O)C3CCCCC3)ccc2O[C@H]1CN(C)C(=O)Nc1ccccc1 0.892%
C[C@@H]1CCCCO[C@@H](CN(C)Cc2ccc(C(=O)O)cc2)[C@@H](C)CN([C@@H](C)CO)C(=O)c2cc(NC(=O)Nc3ccc(C(F)(F)F)cc3)ccc2O1 0.286%
COc1ccc(NC(=O)Nc2ccc3c(c2)C(=O)N([C@@H](C)CO)C[C@@H](C)[C@@H](CN(C)Cc2ccncc2)OCCCC[C@@H](C)O3)cc1 -1.58%
C[C@@H]1CN([C@H](C)CO)C(=O)Cc2cc(NC(=O)CCC(F)(F)F)ccc2O[C@@H]1CN(C)Cc1ccncc1 0.918%
COc1ccc(NC(=O)N(C)C[C@H]2OCCCC[C@@H](C)Oc3ccc(NC(=O)c4ccncc4)cc3C(=O)N([C@@H](C)CO)C[C@H]2C)cc1 -1.47%
COc1ccc(C(=O)Nc2cccc(-n3cc(C(=O)NO)nn3)c2)cc1 -0.373%
COc1ccc(S(=O)(=O)Nc2ccc3c(c2)C(=O)N([C@@H](C)CO)C[C@H](C)[C@H](CN(C)S(=O)(=O)c2ccc(F)cc2)OCCCC[C@@H](C)O3)cc1 0.149%
C[C@H]1CN([C@@H](C)CO)C(=O)CCCn2cc(nn2)CO[C@@H]1CN(C)S(=O)(=O)c1cccc(C#N)c1 0.238%
Cc1noc(C)c1S(=O)(=O)N(C)C[C@@H]1Oc2ccc(NC(=O)Cn3cnnn3)cc2CC(=O)N([C@@H](C)CO)C[C@H]1C -0.944%
C[C@@H]1CN([C@@H](C)CO)C(=O)Cc2cc(NC(=O)CCCCCC(=O)Nc3ccccc3N)ccc2O[C@@H]1CN(C)C(=O)NC1CCCCC1 0.875%
C[C@H]1CN([C@@H](C)CO)C(=O)Cc2cc(NS(=O)(=O)c3ccccc3)ccc2O[C@H]1CN(C)Cc1ccc(C(=O)Nc2ccccc2N)cc1 0.839%
COc1ccc(CN(C)C[C@H]2OCCCC[C@H](C)Oc3ccc(NC(=O)NC4CCCCC4)cc3C(=O)N([C@@H](C)CO)C[C@@H]2C)cc1 2.09%
CN(C)c1ccc(/C=N/NC(=O)c2cccc(C(=O)NO)c2)cc1 -7.51%
C[C@@H]1CN([C@@H](C)CO)C(=O)c2cc(NC(=O)Nc3ccc4c(c3)OCO4)ccc2O[C@@H](C)CCCCO[C@@H]1CN(C)S(=O)(=O)c1cccs1 0.598%
COc1ccc(CN(C)C[C@H]2OCCCC[C@H](C)Oc3ccc(NC(=O)c4ccccc4)cc3C(=O)N([C@@H](C)CO)C[C@@H]2C)cc1 2.67%
O=C(NO)c1cccc(C(=O)N/N=C/c2cc(Br)c(O)c(Br)c2)c1 0.169%
CC(C)NC(=O)N(C)C[C@H]1Oc2ccc(NC(=O)CCCCCC(=O)Nc3ccccc3N)cc2CC(=O)N([C@@H](C)CO)C[C@H]1C 0.899%
Cc1noc(C)c1S(=O)(=O)N(C)C[C@H]1OCc2cn(nn2)CCCC(=O)N([C@H](C)CO)C[C@H]1C -0.756%
C[C@H]1CCCCO[C@@H](CN(C)C(=O)Nc2ccccc2)[C@@H](C)CN([C@@H](C)CO)C(=O)c2cc(NC(=O)Nc3ccc(F)cc3)ccc2O1 -0.917%
Cc1ccc(S(=O)(=O)Nc2ccc3c(c2)C(=O)N([C@H](C)CO)C[C@H](C)[C@@H](CN(C)Cc2ccccc2)OCCCC[C@H](C)O3)cc1 -0.556%
C[C@H](CO)N1C[C@H](C)[C@@H](CN(C)Cc2ccc(C(=O)O)cc2)Oc2ccc(NS(=O)(=O)c3cn(C)cn3)cc2CC1=O -0.273%
C[C@@H]1CCCCO[C@@H](CN(C)C(=O)Nc2cccc3ccccc23)[C@H](C)CN([C@H](C)CO)C(=O)c2cc(NS(C)(=O)=O)ccc2O1 -0.00967%
Cc1noc(C)c1NC(=O)Nc1ccc2c(c1)C(=O)N([C@H](C)CO)C[C@@H](C)[C@@H](CN(C)Cc1ccncc1)OCCCC[C@H](C)O2 -0.749%
C[C@@H]1CN([C@@H](C)CO)C(=O)c2cc(NC(=O)Cc3ccccc3)ccc2O[C@@H]1CN(C)CC1CCCCC1 0.64%
Cc1noc(C)c1NC(=O)Nc1ccc2c(c1)C(=O)N([C@@H](C)CO)C[C@@H](C)[C@H](CN(C)C(=O)NC(C)C)O2 0.213%
C[C@@H]1CN([C@H](C)CO)C(=O)c2cc(NC(=O)CCCCCC(=O)Nc3ccccc3N)ccc2O[C@H]1CN(C)Cc1ccncc1 0.61%
C[C@@H]1CCCCO[C@H](CN(C)CC2CC2)[C@@H](C)CN([C@H](C)CO)C(=O)c2cc(NC(=O)Nc3ccc(F)cc3)ccc2O1 -0.194%
COc1ccc(S(=O)(=O)N(C)C[C@@H]2Oc3c(NC(=O)NC(C)C)cccc3C(=O)N([C@@H](C)CO)C[C@@H]2C)cc1 -0.3%
O=C(CCCCC(=O)N/N=C/c1ccc(-n2ccnc2)cc1)NO 1.09%
C[C@H](CO)N1C[C@H](C)[C@H](CN(C)C(=O)c2ccccc2)OCCCC[C@H](C)Oc2ccc(N(C)C)cc2C1=O -1.45%
CC(C)NC(=O)Nc1ccc2c(c1)C(=O)N([C@H](C)CO)C[C@H](C)[C@@H](CN(C)S(=O)(=O)c1ccc(F)cc1)OCCCC[C@H](C)O2 1.08%
COc1ccc(S(=O)(=O)N(C)C[C@@H]2OCCCC[C@@H](C)Oc3ccc(NC(=O)c4ccccc4)cc3C(=O)N([C@@H](C)CO)C[C@H]2C)cc1 1.47%
C[C@@H]1CCCCO[C@H](CN(C)C(=O)Nc2ccc(C(F)(F)F)cc2)[C@@H](C)CN([C@@H](C)CO)C(=O)c2cc(NS(=O)(=O)c3cccs3)ccc2O1 -0.547%
CCOc1cccc(/C=N/NC(=O)CCCCCC(=O)Nc2ccccc2O)c1OCC -0.952%
C[C@@H]1CN([C@@H](C)CO)C(=O)c2cc(NC(=O)Nc3ccc(C(F)(F)F)cc3)ccc2O[C@@H](C)CCCCO[C@H]1CN(C)C(=O)CCCN(C)C 0.263%
Cc1noc(C)c1NC(=O)N(C)C[C@@H]1Oc2ccc(NS(=O)(=O)c3ccc(F)cc3)cc2CC(=O)N([C@@H](C)CO)C[C@H]1C -0.135%
COc1ccc(S(=O)(=O)Nc2ccc3c(c2)CC(=O)N([C@H](C)CO)C[C@H](C)[C@@H](CN(C)C(=O)NC(C)C)O3)cc1 0.0847%
C[C@H](CO)N1C[C@H](C)[C@@H](CN(C)S(C)(=O)=O)OCCCC[C@H](C)Oc2ccc(NC(=O)Nc3ccc(C(F)(F)F)cc3)cc2C1=O -0.463%
C[C@H]1CCCCO[C@H](CN(C)S(C)(=O)=O)[C@@H](C)CN([C@@H](C)CO)C(=O)c2cc(NC(=O)C3CCCCC3)ccc2O1 -0.127%
C[C@@H]1CN([C@@H](C)CO)C(=O)c2cc(NC(=O)NC3CCCCC3)ccc2O[C@@H](C)CCCCO[C@H]1CN(C)Cc1ccccc1 1.95%
C[C@@H]1CCCCO[C@@H](CN(C)C(=O)Nc2cccc3ccccc23)[C@H](C)CN([C@H](C)CO)C(=O)c2cc(NC(=O)NC3CCCCC3)ccc2O1 -0.528%
COc1ccc(NC(=O)N(C)C[C@H]2OCCCC[C@H](C)Oc3ccc(NC(=O)c4ccncc4)cc3C(=O)N([C@H](C)CO)C[C@@H]2C)cc1 -1.84%
COc1ccc(S(=O)(=O)Nc2cccc3c2O[C@@H](CN(C)C(=O)NC(C)C)[C@H](C)CN([C@@H](C)CO)C3=O)cc1 0.104%
COc1ccc(CN(C)C[C@H]2Oc3ccc(NS(=O)(=O)c4c(C)noc4C)cc3CC(=O)N([C@H](C)CO)C[C@H]2C)cc1 -1.02%
